Results of several laboratories.
Lines come from different studies, so protocols differ.
Read-out: cell growth or viability

| SMILES | cell line | test | setting | endpoint | value |
| --- | --- | --- | --- | --- | --- |
| CC(Oc1ccc(Cl)cc1Cl)C(=O)NC(c1ccc(F)cc1)C1CCC1 (centres unmarked) | CHO | LDH | – | CC50 | > 100 µM |
| CN1CCN(CC2CCN(c3nccc4[nH]c(-c5cc(F)cc(F)c5)nc34)CC2)CC1 | CHO | – | – | CC50 | 24 µM |
| COc1ccc(S(=O)(=O)ON=C2C=C(C)C(=O)C(C)=C2)cc1 | SH-SY5Y | – | – | CC50 | 0.19 µM |
| CN1CCN(c2nccc3nc(-c4ccc(F)c(F)c4)[nH]c23)CC1 | CHO | – | – | CC50 | > 50 µM |
| O=C(Cn1cnc2ccccc21)NN=Cc1ccc(O)cc1O | SH-SY5Y | MTT | 24 h | IC50 | 89.2 µM |
| CC(Oc1ccc(F)cc1Cl)C(=O)NCc1ccc2c(c1)OCO2 (centres unmarked) | CHO | LDH | – | CC50 | > 100 µM |
| O=[N+]([O-])c1ccc(-c2nc3cccc(O)c3[nH]2)o1 | CHO | resazurin | 72 h | CC50 | 97 µM |
| C#CCN[C@@H]1CCc2ccccc21 | SH-SY5Y | MTT | 24 h | IC50 | > 500 µM |
